Source: ChEMBL document CHEMBL4339184, “Discovery of deshydroxy bicalutamide derivatives as androgen receptor antagonists” (Eur J Med Chem, 2019)

How the values were obtained:
[1] = system: LNCaP; test: Antiproliferative activity against human LNCAP cells assessed as reduction in cell viability after 96 hrs by MTT assay; format: functional, cell-based
Method in brief: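 LNCaP cells in RPMI-1640 with 10% FCS, penicillin/streptomycin, 37°C, 5% CO2; seeded 4000 cells/well, adhered overnight. Medium replaced with fresh medium carrying nine half-log concentrations up to 100 μM (DMSO 1:100) or DMSO control, triplicate, 96 h. MTT, formazan dissolved in acidified isopropanol, A540; viability vs DMSO; absolute IC50 by non-linear regression, mean of three independent experiments.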

[2] = system: VCaP; test: Antiproliferative activity against human VCaP cells assessed as reduction in cell viability after 96 hrs by MTS assay; format: functional, cell-based
Method in brief: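 VCaP cells in DMEM with 10% FCS, exposed for 96 h in triplicate to nine concentrations from 0.1 to 100 μM or DMSO. Because adherence is poor, only half the medium was exchanged for medium carrying compound at a 1:50 dilution. Viability by MTS, absorbance at 490 nm after 1 and 2 h, normalised to DMSO; IC50 from triplicate means.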

[3] = biological target: T1, Androgen receptor (Homo sapiens) (UniProt P10275); test: Antagonist activity at androgen receptor in human LNCAP cells assessed as reduction in PSA expression after 24 hrs by qPCR analysis; format: cell-based
T1 sequence (whole entry): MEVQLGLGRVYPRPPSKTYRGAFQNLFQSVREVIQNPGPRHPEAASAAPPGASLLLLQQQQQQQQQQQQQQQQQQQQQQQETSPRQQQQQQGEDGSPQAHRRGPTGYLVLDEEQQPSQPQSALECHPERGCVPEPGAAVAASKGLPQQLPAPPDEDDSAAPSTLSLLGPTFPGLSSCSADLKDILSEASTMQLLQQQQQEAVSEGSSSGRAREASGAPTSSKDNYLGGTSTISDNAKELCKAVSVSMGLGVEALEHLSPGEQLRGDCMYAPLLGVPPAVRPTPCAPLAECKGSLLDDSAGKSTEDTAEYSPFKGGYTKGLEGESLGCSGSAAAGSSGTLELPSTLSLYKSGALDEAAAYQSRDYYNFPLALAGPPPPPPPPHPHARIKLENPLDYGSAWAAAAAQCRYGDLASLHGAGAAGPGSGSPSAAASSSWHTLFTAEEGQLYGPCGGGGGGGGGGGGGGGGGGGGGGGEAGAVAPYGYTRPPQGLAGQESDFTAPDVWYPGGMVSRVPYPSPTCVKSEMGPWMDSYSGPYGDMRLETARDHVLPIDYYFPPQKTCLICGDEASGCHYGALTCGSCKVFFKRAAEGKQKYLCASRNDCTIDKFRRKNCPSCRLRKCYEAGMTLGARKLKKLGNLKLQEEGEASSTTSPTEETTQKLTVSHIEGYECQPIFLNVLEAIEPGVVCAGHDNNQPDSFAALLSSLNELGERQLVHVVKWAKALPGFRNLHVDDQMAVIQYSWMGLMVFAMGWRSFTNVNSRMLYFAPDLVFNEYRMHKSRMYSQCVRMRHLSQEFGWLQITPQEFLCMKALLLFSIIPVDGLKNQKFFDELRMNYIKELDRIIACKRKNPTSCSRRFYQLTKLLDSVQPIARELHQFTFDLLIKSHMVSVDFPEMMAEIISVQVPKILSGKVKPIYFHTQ
Method in brief: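 LNCaP cells seeded in 6-well plates in RPMI and allowed 24 h to adhere, then exposed to 5, 10, 50 and 100 μM for 24 h; untreated and DMSO (1:100) wells as negative controls. RNA extracted with TRI-reagent, reverse-transcribed, qPCR run in triplicate for PSA with AR, GAPDH, RPL19 and β-actin as housekeeping genes; relative expression by ΔΔCT.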

[4] = system: PC-3; test: Antiproliferative activity against human PC3 cells assessed as reduction in cell viability after 96 hrs by MTT assay; format: functional, cell-based; details: PC-3, 96 h
Method in brief: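 PC3 cells grown in DMEM with 10% FCS, seeded at 4000 cells/well, adhered overnight, then medium replaced with medium containing nine concentrations from 0.1 to 100 μM (1:100 dilution of DMSO stocks) or DMSO control, in triplicate, for 96 h. MTT read-out: formazan dissolved in acidified isopropanol, absorbance at 540 nm; viability normalised to DMSO; IC50 from triplicate means.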

[5] = system: LNCaP; test: Potency index, ratio of IC50 for enzalutamide to IC50 for test compound for antiproliferative activity against human LNCAP cells incubated for 96 hrs by MTT assay; format: functional
[6] = system: LNCaP; test: Potency index, ratio of IC50 for bicalutamide to IC50 for test compound for antiproliferative activity against human LNCAP cells incubated for 96 hrs by MTT assay; format: functional

CC(CSc1cc(C(F)(F)F)cc(C(F)(F)F)c1)C(=O)Nc1ccc([N+](=O)[O-])cc1C(F)(F)F (racemic)
IC50 [1]: 43.7 µM

CC(CSc1ccc(C(F)(F)F)cc1)C(=O)Nc1ccc([N+](=O)[O-])c(C(F)(F)F)c1 (racemic)
IC50 [1]: 4.41 µM

CC(CS(=O)(=O)c1cc(C(F)(F)F)cc(C(F)(F)F)c1)C(=O)Nc1ccc(C#N)cc1C(F)(F)F (racemic)
IC50 [1]: 9.56 µM

CC(CSc1cc(C(F)(F)F)cc(C(F)(F)F)c1)C(=O)Nc1ccc(C#N)cc1C(F)(F)F (racemic)
IC50 [1]: 4.57 µM

CC(CSc1ccc(C(F)(F)F)cc1)C(=O)Nc1ccc([N+](=O)[O-])cc1C(F)(F)F (racemic)
IC50 [1]: 54.3 µM

CC(CS(=O)(=O)c1ccc(C(F)(F)F)cc1)C(=O)Nc1ccc([N+](=O)[O-])c(C(F)(F)F)c1 (racemic)
IC50 [1]: 3.31 µM

CC(CSc1cccc(OC(F)(F)F)c1)C(=O)Nc1ccc(C#N)c(C(F)(F)F)c1 (racemic)
IC50 [1]: 115 µM

CC(CS(=O)(=O)c1ccc(F)cc1)C(=O)Nc1ccc([N+](=O)[O-])c(C(F)(F)F)c1 (racemic)
IC50 [1]: 2.67 µM
IC50 [2]: 8.21 µM
inhibition [3]: Dose-dependent effect
IC50 [4]: 112 µM

CC(CS(=O)(=O)c1cc(C(F)(F)F)cc(C(F)(F)F)c1)C(=O)Nc1ccc([N+](=O)[O-])cc1C(F)(F)F (racemic)
IC50 [1]: 3.08 µM

CC(CSc1cc(C(F)(F)F)cc(C(F)(F)F)c1)(Sc1cc(C(F)(F)F)cc(C(F)(F)F)c1)C(=O)Nc1ccc([N+](=O)[O-])cc1C(F)(F)F (racemic)
IC50 [1]: 0.43 µM
Ratio IC50 [5]: >3
IC50 [2]: 0.18 µM
inhibition [3]: Dose-dependent effect
Ratio IC50 [6]: >40
IC50 [4]: 0.91 µM

CC(CS(=O)(=O)c1ccc(F)cc1)C(=O)Nc1ccc([N+](=O)[O-])cc1C(F)(F)F (racemic)
IC50 [1]: 4.05 µM

CC(CS(=O)(=O)c1ccc(C(F)(F)F)cc1)C(=O)Nc1ccc(C#N)c(C(F)(F)F)c1 (racemic)
IC50 [1]: 58 µM

CC(CSc1ccc(C(F)(F)F)cc1)(Sc1ccc(C(F)(F)F)cc1)C(=O)Nc1ccc(C#N)c(C(F)(F)F)c1 (racemic)
IC50 [1]: 1.68 µM
IC50 [2]: 0.13 µM
inhibition [3]: Dose-dependent effect
IC50 [4]: 5.45 µM

CC(CSc1ccc(F)cc1)C(=O)Nc1ccc(C#N)c(C(F)(F)F)c1 (racemic)
IC50 [1]: 8.69 µM

CC(CS(=O)(=O)c1ccc(F)cc1)C(=O)Nc1ccc(C#N)c(C(F)(F)F)c1 (racemic)
IC50 [1]: 115 µM

CC(CS(=O)(=O)c1cc(C(F)(F)F)cc(C(F)(F)F)c1)C(=O)Nc1ccc(C#N)c(C(F)(F)F)c1 (racemic)
IC50 [1]: 6.16 µM

CC(CS(=O)(=O)c1ccc(C(F)(F)F)cc1)C(=O)Nc1ccc([N+](=O)[O-])cc1C(F)(F)F (racemic)
IC50 [1]: 26.3 µM

CC(CSc1ccc(F)cc1)C(=O)Nc1ccc([N+](=O)[O-])c(C(F)(F)F)c1 (racemic)
IC50 [1]: 27.2 µM

CC(CS(=O)(=O)c1cccc(OC(F)(F)F)c1)C(=O)Nc1ccc(C#N)c(C(F)(F)F)c1 (racemic)
IC50 [1]: 13.2 µM

CC(CS(=O)(=O)c1cc(C(F)(F)F)cc(C(F)(F)F)c1)C(=O)Nc1ccc([N+](=O)[O-])c(C(F)(F)F)c1 (racemic)
IC50 [1]: 12.2 µM

CC(CSc1ccc(F)cc1)C(=O)Nc1ccc([N+](=O)[O-])cc1C(F)(F)F (racemic)
IC50 [1]: 43.2 µM

CC(CS(=O)(=O)c1ccc(C(F)(F)F)cc1)C(=O)Nc1ccc(C#N)cc1C(F)(F)F (racemic)
IC50 [1]: 28.8 µM

C[C@](O)(CS(=O)(=O)c1ccc(F)cc1)C(=O)Nc1ccc(C#N)c(C(F)(F)F)c1 [(R)-BICALUTAMIDE]
IC50 [1]: 20.4 µM
IC50 [2]: 5.96 µM
IC50 [4]: 92.6 µM

CNC(=O)c1ccc(N2C(=S)N(c3ccc(C#N)c(C(F)(F)F)c3)C(=O)C2(C)C)cc1F [ENZALUTAMIDE]
IC50 [1]: 1.31 µM
IC50 [2]: 3.66 µM
IC50 [4]: 15.1 µM
